pIC50: −log10 of the molar value. Active and inactive are the calls of the source. No cut-off for these calls is given here.
Key:
[1] = Inhibition of porcine CEase using para-nitrophenyl butyrate as substrate preincubated with substrate for 5 mins followed by enzyme addition by spectrophotometric method; set-up: species or system Sus scrofa
Procedure, shortened: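 Porcine cholesterol esterase (10 ng mL–1 final) was assayed in pH 7.0 phosphate/NaCl buffer with 6 mM taurocholate, 3% acetonitrile, and 20 μM p-nitrophenyl butyrate at 25 °C. Test compounds in DMSO were preincubated 5 min, then the enzyme was added and A405 was monitored. IC50 came from four concentrations (1, 5, 10, 25 nM), with means of triplicates.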

[2] = species: Sus scrofa; assay: Inhibition of porcine CEase at 50 nM using para-nitrophenyl butyrate as substrate preincubated with substrate for 5 mins followed by enzyme addition by spectrophotometric method relative to control
[3] = species: Sus scrofa; assay: Mixed-type inhibition of porcine CEase at 1 to 50 nM using para-nitrophenyl butyrate as substrate preincubated with substrate for 5 mins followed by enzyme addition by Lineweaver-Burk plot analysis

| pIC50 [1] | inhibition [2] [%] | inhibition [3] | SMILES |
| --- | --- | --- | --- |
| 8.09 | > 60 |  | O=c1cc(-c2ccc(Br)cc2)oc2ccc3ccccc3c12 |
| 7.88 | > 60 |  | O=c1cc(-c2ccc(I)cc2)oc2ccc3ccccc3c12 |
| 9.00 | > 60 |  | O=c1cc(-c2cc(F)cc(F)c2)oc2ccc3ccccc3c12 |
| 8.97 | > 60 |  | O=c1cc(-c2cc(F)ccc2F)oc2ccc3ccccc3c12 |
| 7.29 |  |  | O=c1cc(-c2ccccc2)oc2ccc3ccccc3c12 [BETA-NAPHTHOFLAVONE] |
| 7.64 | > 60 |  | O=c1cc(-c2ccc(C(F)(F)F)cc2F)oc2ccc3ccccc3c12 |
| 7.78 | > 60 |  | O=c1cc(-c2cccc([N+](=O)[O-])c2)oc2ccc3ccccc3c12 |
| 8.02 | > 60 |  | O=c1cc(-c2ccccc2I)oc2ccc3ccccc3c12 |
| 7.65 | > 60 |  | O=c1cc(-c2ccc(CCl)cc2)oc2ccc3ccccc3c12 |
| 8.84 | > 60 |  | O=c1cc(-c2ccc(F)cc2F)oc2ccc3ccccc3c12 |
| 7.54 | > 60 |  | O=c1cc(-c2cc(F)cc(C(F)(F)F)c2)oc2ccc3ccccc3c12 |
| 9.08 | > 60 |  | O=c1cc(-c2cccc(Cl)c2)oc2ccc3ccccc3c12 |
| 8.92 | > 60 |  | O=c1cc(-c2c(F)cccc2F)oc2ccc3ccccc3c12 |
| 7.50 | > 60 |  | O=c1cc(-c2ccccc2C(F)(F)F)oc2ccc3ccccc3c12 |
| 7.54 | > 60 |  | O=c1cc(-c2c(F)cccc2C(F)(F)F)oc2ccc3ccccc3c12 |
| 7.56 | > 60 |  | O=c1cc(-c2cc(F)ccc2C(F)(F)F)oc2ccc3ccccc3c12 |
| 9.14 | > 60 | Active | O=c1cc(-c2cccc(Cl)c2Cl)oc2ccc3ccccc3c12 |
| 8.35 | > 60 |  | O=c1cc(-c2ccc(F)cc2)oc2ccc3ccccc3c12 |
| 7.74 | > 60 |  | O=c1cc(-c2ccc([N+](=O)[O-])cc2)oc2ccc3ccccc3c12 |
| 8.94 | > 60 |  | O=c1cc(-c2ccc(F)c(F)c2)oc2ccc3ccccc3c12 |
| 8.22 | > 60 |  | O=c1cc(-c2cccc(Br)c2)oc2ccc3ccccc3c12 |
| 8.59 | > 60 |  | O=c1cc(-c2ccccc2F)oc2ccc3ccccc3c12 |
| 8.33 | > 60 |  | O=c1cc(-c2ccccc2Br)oc2ccc3ccccc3c12 |
| 7.70 | > 60 |  | O=c1cc(-c2cccc(CCl)c2)oc2ccc3ccccc3c12 |
| 8.41 | > 60 |  | O=c1cc(-c2cccc(F)c2)oc2ccc3ccccc3c12 |
| 8.01 | > 60 |  | O=c1cc(-c2cc([N+](=O)[O-])cc([N+](=O)[O-])c2)oc2ccc3ccccc3c12 |

| SMILES | pIC50 [1] | inhibition [2] [%] | inhibition [3] |
| --- | --- | --- | --- |
| CCOP(=O)(OCC)Oc1cc(O)c2c(=O)cc(-c3ccccc3)oc2c1 | 9.14 |  |  |
